Reference: ChEMBL document CHEMBL3864121, “Development of ebsulfur analogues as potent antibacterials against methicillin-resistant Staphylococcus aureus” (Bioorg Med Chem, 2016)
In brackets after ≈: the same amount, converted by molar mass.

What was measured:
[1] = test system: Staphylococcus epidermidis; experiment: Antibacterial activity against Staphylococcus epidermidis ATCC 35984 measured after overnight incubation by broth double-dilution method; type: functional; details: RP62A
How it was run: (§1)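 MIC by broth double-dilution in Mueller-Hinton medium. Re-testing at the time-kill inoculum used 1×10^6 CFU/mL.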

[2] = test system: Staphylococcus aureus; experiment: Antibacterial activity against methicillin-resistant Staphylococcus aureus C2 measured after overnight incubation by broth double-dilution method; type: functional
How it was run: (§2)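 MIC by broth double-dilution in liquid Mueller-Hinton medium. Values are reported in µg/mL.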

[3] = test system: Enterococcus; experiment: Antibacterial activity against Vancomycin-resistant Enterococcus measured after overnight incubation by broth double-dilution method; type: functional; how it was run: as §2
[4] = test system: Listeria monocytogenes; experiment: Antibacterial activity against Listeria monocytogenes ATCC 19115 measured after overnight incubation by broth double-dilution method; type: functional; how it was run: as §1
[5] = test system: Staphylococcus aureus; experiment: Antibacterial activity against methicillin-sensitive Staphylococcus aureus ATCC 25923 measured after overnight incubation by broth double-dilution method; type: functional; how it was run: as §2
[6] = test system: Staphylococcus aureus; experiment: Antibacterial activity against methicillin-resistant Staphylococcus aureus USA600 measured after overnight incubation by broth double-dilution method; type: functional; how it was run: as §2
[7] = Solubility of compound in Muller-Hinton medium; type: physicochemical
[8] = test system: Staphylococcus aureus; experiment: Antibacterial activity against methicillin-resistant Staphylococcus aureus NRS4 measured after overnight incubation by broth double-dilution method; type: functional; how it was run: as §2
[9] = test system: Staphylococcus aureus; experiment: Antibacterial activity against methicillin-resistant Staphylococcus aureus G12 measured after overnight incubation by broth double-dilution method; type: functional; how it was run: as §2
[10] = test system: Mycolicibacterium smegmatis; experiment: Antibacterial activity against Mycobacterium smegmatis MC2-155 measured after overnight incubation by broth double-dilution method; type: functional; details: str. MC2 155; how it was run: as §2
[11] = test system: Staphylococcus aureus; experiment: Antibacterial activity against methicillin-resistant Staphylococcus aureus C7 measured after overnight incubation by broth double-dilution method; type: functional; how it was run: as §2
[12] = test system: Staphylococcus aureus; experiment: Antibacterial activity against methicillin-resistant Staphylococcus aureus C19 measured after overnight incubation by broth double-dilution method; type: functional; how it was run: as §2
[13] = test system: Staphylococcus aureus; experiment: Antibacterial activity against methicillin-resistant Staphylococcus aureus USA200 measured after overnight incubation by broth double-dilution method; type: functional; how it was run: as §2
[14] = test system: Staphylococcus aureus; experiment: Antibacterial activity against methicillin-resistant Staphylococcus aureus S14 measured after overnight incubation by broth double-dilution method; type: functional; how it was run: as §2
[15] = test system: Staphylococcus aureus; experiment: Antibacterial activity against methicillin-resistant Staphylococcus aureus USA300 measured after overnight incubation by broth double-dilution method; type: functional; how it was run: as §2
[16] = test system: Staphylococcus aureus; experiment: Antibacterial activity against methicillin-resistant Staphylococcus aureus G6 measured after overnight incubation by broth double-dilution method; type: functional; how it was run: as §2
[17] = test system: Staphylococcus aureus; experiment: Antibacterial activity against methicillin-resistant Staphylococcus aureus S24 measured after overnight incubation by broth double-dilution method; type: functional; how it was run: as §2
[18] = test system: Staphylococcus aureus; experiment: Antibacterial activity against methicillin-resistant Staphylococcus aureus C14 measured after overnight incubation by broth double-dilution method; type: functional; how it was run: as §2
[19] = test system: Staphylococcus aureus; experiment: Antibacterial activity against methicillin-resistant Staphylococcus aureus S22 measured after overnight incubation by broth double-dilution method; type: functional; how it was run: as §2
[20] = test system: Enterococcus faecium; experiment: Antibacterial activity against Enterococcus faecium BM4105-RF measured after overnight incubation by broth double-dilution method; type: functional; how it was run: as §2
[21] = test system: Staphylococcus aureus; experiment: Antibacterial activity against methicillin-resistant Staphylococcus aureus G1 measured after overnight incubation by broth double-dilution method; type: functional; how it was run: as §2
[22] = test system: Staphylococcus aureus; experiment: Antibacterial activity against methicillin-resistant Staphylococcus aureus NRS77 measured after overnight incubation by broth double-dilution method; type: functional; how it was run: as §2
[23] = test system: Staphylococcus aureus; experiment: Antibacterial activity against methicillin-resistant Staphylococcus aureus BRS3 measured after overnight incubation by broth double-dilution method; type: functional; how it was run: as §2
[24] = test system: Staphylococcus aureus; experiment: Antibacterial activity against methicillin-resistant Staphylococcus aureus C1 measured after overnight incubation by broth double-dilution method; type: functional; how it was run: as §2
[25] = test system: Staphylococcus aureus; experiment: Antibacterial activity against methicillin-resistant Staphylococcus aureus G14 measured after overnight incubation by broth double-dilution method; type: functional; how it was run: as §2
[26] = test system: Staphylococcus aureus; experiment: Antibacterial activity against methicillin-resistant Staphylococcus aureus 2 measured after overnight incubation by broth double-dilution method; type: functional; how it was run: as §2
[27] = test system: Staphylococcus aureus; experiment: Antibacterial activity against methicillin-resistant Staphylococcus aureus NRS51 measured after overnight incubation by broth double-dilution method; type: functional; how it was run: as §2
[28] = test system: Staphylococcus aureus; experiment: Antibacterial activity against methicillin-resistant Staphylococcus aureus 1 measured after overnight incubation by broth double-dilution method; type: functional; how it was run: as §2
[29] = test system: Staphylococcus aureus; experiment: Antibacterial activity against methicillin-resistant Staphylococcus aureus S17 measured after overnight incubation by broth double-dilution method; type: functional; how it was run: as §2
[30] = test system: Staphylococcus aureus; experiment: Antibacterial activity against methicillin-sensitive Staphylococcus aureus ATCC 29213 measured after overnight incubation by broth double-dilution method; type: functional; how it was run: as §2
[31] = test system: Enterococcus faecalis; experiment: Antibacterial activity against Enterococcus faecalis ATCC 49533 measured after overnight incubation by broth double-dilution method; type: functional; how it was run: as §1
[32] = test system: Staphylococcus aureus; experiment: Antibacterial activity against methicillin-sensitive Staphylococcus aureus ATCC 6538 measured after overnight incubation by broth double-dilution method; type: functional; how it was run: as §2
[33] = test system: Staphylococcus aureus; experiment: Antibacterial activity against methicillin-resistant Staphylococcus aureus C16 measured after overnight incubation by broth double-dilution method; type: functional; how it was run: as §2
[34] = test system: Enterococcus faecalis; experiment: Antibacterial activity against Enterococcus faecalis ATCC 29212 measured after overnight incubation by broth double-dilution method; type: functional; how it was run: as §1
[35] = test system: Staphylococcus aureus; experiment: Antibacterial activity against methicillin-resistant Staphylococcus aureus USA100 measured after overnight incubation by broth double-dilution method; type: functional; how it was run: as §2
[36] = test system: Staphylococcus aureus; experiment: Antibacterial activity against methicillin-resistant Staphylococcus aureus ATCC 33591 measured after overnight incubation by broth double-dilution method; type: functional; how it was run: as §2
[37] = test system: Staphylococcus epidermidis; experiment: Antibiofilm activity against Staphylococcus epidermidis ATCC 35984 assessed as reduction of biofilm at […] measured after 24 hrs by crystal violet staining based method relative to control; type: functional, RP62A; design: scale not given: the % may be the effect or the level left
[38] = test system: Staphylococcus aureus; experiment: Antibiofilm activity against methicillin-sensitive Staphylococcus aureus ATCC 6538 assessed as reduction of biofilm at […] measured after 24 hrs by crystal violet staining based method relative to control; type: functional; design: scale not given: the % may be the effect or the level left
[39] = Cytotoxicity against HEK293 cells assessed as cell death up to 10 ug/ml measured after 24 hrs by resazurin dye-based fluorescence analysis relative to untreated control; type: toxicity; details: human, hek293, 24 h

Row | Structure (SMILES) | MIC [1] | MIC [2] | MIC [3] | MIC [4] | MIC [5] | MIC [6] | MIC [8] | MIC [9] | MIC [10] | MIC [11] | MIC [12] | MIC [13] | MIC [14] | MIC [15] | MIC [16] | MIC [17] | MIC [18] | MIC [19] | MIC [20] | MIC [21] | also measured
1 | O=c1c2ccccc2sn1-c1ccccn1 | 3.9 µg/mL (≈ 17.1 µM) | 7.8 µg/mL (≈ 34.2 µM) | 7.8 µg/mL (≈ 34.2 µM) | 7.8 µg/mL (≈ 34.2 µM) | 7.8 µg/mL (≈ 34.2 µM) | 15.6 µg/mL (≈ 68.3 µM) | 15.6 µg/mL (≈ 68.3 µM) | 7.8 µg/mL (≈ 34.2 µM) | 7.8 µg/mL (≈ 34.2 µM) | 7.8 µg/mL (≈ 34.2 µM) | 7.8 µg/mL (≈ 34.2 µM) | 7.8 µg/mL (≈ 34.2 µM) | 2 µg/mL (≈ 8.76 µM) | 7.8 µg/mL (≈ 34.2 µM) | 7.8 µg/mL (≈ 34.2 µM) | 7.8 µg/mL (≈ 34.2 µM) | 7.8 µg/mL (≈ 34.2 µM) | 7.8 µg/mL (≈ 34.2 µM) | > 125 µg/mL | 7.8 µg/mL (≈ 34.2 µM) | solubility [7]: Soluble; MIC [22]: 15.6 µg/mL (≈ 68.3 µM); MIC [23]: 15.6 µg/mL (≈ 68.3 µM); MIC [24]: 3.9 µg/mL (≈ 17.1 µM); MIC [25]: 7.8 µg/mL (≈ 34.2 µM); MIC [26]: 7.8 µg/mL (≈ 34.2 µM); MIC [27]: 7.8 µg/mL (≈ 34.2 µM); MIC [28]: 15.6 µg/mL (≈ 68.3 µM); MIC [29]: 7.8 µg/mL (≈ 34.2 µM); MIC [30]: 7.8 µg/mL (≈ 34.2 µM); MIC [31]: > 125 µg/mL; MIC [32]: 7.8 µg/mL (≈ 34.2 µM); MIC [33]: 7.8 µg/mL (≈ 34.2 µM); MIC [34]: > 125 µg/mL; MIC [35]: 7.8 µg/mL (≈ 34.2 µM); MIC [36]: 3.9 µg/mL (≈ 17.1 µM)
2 | CC(C)c1ccc(-n2sc3ccccc3c2=O)cc1 | 0.25 µg/mL (≈ 0.928 µM) | 0.5 µg/mL (≈ 1.86 µM) | ≤ 0.25 µg/mL | 0.5 µg/mL (≈ 1.86 µM) | 2 µg/mL (≈ 7.42 µM) | 1 µg/mL (≈ 3.71 µM) | 2 µg/mL (≈ 7.42 µM) | 1 µg/mL (≈ 3.71 µM) | 0.5 µg/mL (≈ 1.86 µM) | 0.5 µg/mL (≈ 1.86 µM) | 0.5 µg/mL (≈ 1.86 µM) | 1 µg/mL (≈ 3.71 µM) | ≤ 0.25 µg/mL | 2 µg/mL (≈ 7.42 µM) | 0.5 µg/mL (≈ 1.86 µM) | ≤ 0.25 µg/mL | 1 µg/mL (≈ 3.71 µM) | 0.5 µg/mL (≈ 1.86 µM) | 15.6 µg/mL (≈ 57.9 µM) | ≤ 0.25 µg/mL | Activity [37]: 50 - 60%; Activity [38]: 50%; MIC [22]: 1 µg/mL (≈ 3.71 µM); MIC [23]: 2 µg/mL (≈ 7.42 µM); MIC [24]: ≤ 0.25 µg/mL; MIC [25]: 1 µg/mL (≈ 3.71 µM); MIC [26]: 1 µg/mL (≈ 3.71 µM); Activity [39]: > 20%; MIC [27]: 0.5 µg/mL (≈ 1.86 µM); MIC [28]: ≤ 0.25 µg/mL; MIC [29]: ≤ 0.25 µg/mL; MIC [30]: ≤ 0.25 µg/mL; MIC [31]: 62.5 µg/mL (≈ 232 µM); MIC [32]: 2 µg/mL (≈ 7.42 µM); MIC [33]: 1 µg/mL (≈ 3.71 µM); MIC [34]: 15.6 µg/mL (≈ 57.9 µM); MIC [35]: 0.5 µg/mL (≈ 1.86 µM); MIC [36]: ≤ 0.25 µg/mL
